# Article PMC9272679 (Computers in Biology and Medicine, 2022)
# Marks after values point to notes of the source that are not given here.
# Legend:
# [1] = In vivo pharmacokinetics in rats; design: species or system Male albino Wistar rats; conditions: male, Wistar, rat, plasma, po, 5 mg/kg
# Procedure, shortened: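 Rats were given test compound at 5 mg/kg BW orally. Blood was drawn hourly over 24 h (24 samples) into Na2EDTA tubes, and plasma was quantified by UPLC. Cmax, Tmax and AUC0-t were taken from the plasma concentration-time curve. K came from the terminal log-linear slope, and AUC0→∞ was calculated as AUC0-t + Clast/K.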
# MCF7 = test: In vitro antiproliferative assay; type: cell-based, human; conditions: for mean optical densities: 48 h, SRB, 515 nm
# Procedure, shortened: (§1)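 NCI-sourced cells grown in DMEM with 10% FBS, penicillin 25 U/mL and streptomycin 25 U/mL (37 °C, 5% CO2, 95% humidity). 5000–40,000 viable cells/well attached 24 h, then fresh medium with test compound at 0, 0.1, 1.0, 10 or 100 μM for 48 h. TCA-fixed (10%, 1 h RT), 0.4% SRB stain 60 min, acetic acid wash, Tris-solubilised dye read at 515 nm. GI50 and TGI calculated; triplicates, mean ± SD.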
# HOP-62 = test: In vitro antiproliferative assay; type: cell-based, human; conditions: for mean optical densities: 48 h, SRB, 515 nm
# Procedure, shortened: as §1
# A549/ATCC = test: In vitro antiproliferative assay; type: cell-based, human; conditions: for mean optical densities: A549/ATCC, 48 h, SRB, 515 nm
# Procedure, shortened: as §1
# K-562 = test: In vitro antiproliferative assay; type: cell-based, human; conditions: for mean optical densities: 48 h, SRB, 515 nm
# Procedure, shortened: as §1
# NCI–H322 M = test: In vitro antiproliferative assay; type: cell-based, human; conditions: 48 h; for mean optical densities: NCI–H322 M, SRB, 515 nm
# Procedure, shortened: as §1
# A549 = test: In vitro antiproliferative assay; type: cell-based, human; conditions: for mean optical densities: 48 h, SRB, 515 nm
# Procedure, shortened: as §1
# NCI–H522 = test: In vitro antiproliferative assay; type: cell-based, human; conditions: for mean optical densities: 48 h, SRB, 515 nm
# Procedure, shortened: as §1
# NCI–H226 = test: In vitro antiproliferative assay; type: cell-based, human; conditions: for mean optical densities: 48 h, SRB, 515 nm
# Procedure, shortened: as §1
# [2] = system: five cell lines originating from human lungs; test: In vitro antiproliferative assay; type: cell-based; conditions: read-out: IC50 range
# Procedure, shortened: as §1
smiles,measurement,setting,value
"CCNc1nc2ccccc2c2c(=O)c3cc(Cl)ccc3sc12 [RXn-02, 10-chloro-6-(ethylamino)-12H-thiochromeno[2,3-c] quinolin-12-one]",AUC(0-t),[1],18900 ng·h/mL
same,Cmax,[1],1760 ng/mL
same,IC50,"MCF7; Homo sapiens, MCF7, 48 h",0.047 µM
same,mean optical densities,"MCF7; MCF7, RXn-02 0.1 μM",1.083
same,mean optical densities,"MCF7; MCF7, RXn-02 1.0 μM",0.873
same,mean optical densities,"MCF7; MCF7, RXn-02 10 μM",0.735***
same,mean optical densities,"MCF7; MCF7, RXn-02 100 μM",0.699***
same,mean optical densities,"HOP-62; HOP-62, RXn-02 0.1 μM",1.859
same,mean optical densities,"HOP-62; HOP-62, RXn-02 1.0 μM",1.761
same,mean optical densities,"HOP-62; HOP-62, RXn-02 10 μM",1.463*
same,mean optical densities,"HOP-62; HOP-62, RXn-02 100 μM",0.319***
same,IC50,"HOP-62; Homo sapiens, HOP-62, 48 h",13.3 µM
same,mean optical densities,A549/ATCC; RXn-02 0.1 μM,1.997
same,mean optical densities,A549/ATCC; RXn-02 1.0 μM,1.883
same,mean optical densities,A549/ATCC; RXn-02 10 μM,1.602**
same,mean optical densities,A549/ATCC; RXn-02 100 μM,1.129**
same,IC50,"A549/ATCC; Homo sapiens, A549, 48 h",48.1 µM
same,IC50,"K-562; Homo sapiens, K562, 48 h",100 µM
same,mean optical densities,"K-562; K-562, RXn-02 0.1 μM",1.771
same,mean optical densities,"K-562; K-562, RXn-02 1.0 μM",1.668
same,mean optical densities,"K-562; K-562, RXn-02 10 μM",1.242
same,mean optical densities,"K-562; K-562, RXn-02 100 μM",1.056*
same,IC50,"NCI–H322 M; Homo sapiens, NCI-H322M",69.5 µM
same,mean optical densities,NCI–H322 M; RXn-02 0.1 μM,1.491
same,mean optical densities,NCI–H322 M; RXn-02 1.0 μM,1.386
same,mean optical densities,NCI–H322 M; RXn-02 10 μM,1.209*
same,mean optical densities,NCI–H322 M; RXn-02 100 μM,1.020*
same,mean optical densities,"A549; A549, RXn-02 0.1 μM",1.997
same,mean optical densities,"A549; A549, RXn-02 1.0 μM",1.883
same,mean optical densities,"A549; A549, RXn-02 10 μM",1.602**
same,mean optical densities,"A549; A549, RXn-02 100 μM",1.129**
same,IC50,"A549; Homo sapiens, A549, 48 h",48.1 µM
same,IC50,"NCI–H522; Homo sapiens, NCI-H522, 48 h",24.8 µM
same,mean optical densities,"NCI–H522; NCI–H522, RXn-02 0.1 μM",2.405
same,mean optical densities,"NCI–H522; NCI–H522, RXn-02 1.0 μM",2.362
same,mean optical densities,"NCI–H522; NCI–H522, RXn-02 10 μM",2.110*
same,mean optical densities,"NCI–H522; NCI–H522, RXn-02 100 μM",1.395**
same,IC50,"NCI–H226; Homo sapiens, NCI-H226, 48 h",33.2 µM
same,mean optical densities,"NCI–H226; NCI–H226, RXn-02 0.1 μM",2.389
same,mean optical densities,"NCI–H226; NCI–H226, RXn-02 1.0 μM",2.367
same,mean optical densities,"NCI–H226; NCI–H226, RXn-02 10 μM",2.142*
same,mean optical densities,"NCI–H226; NCI–H226, RXn-02 100 μM",1.704**
same,IC50,[2],33.2 to 69.5 µM
